In ChEMBL document CHEMBL4251587, “Synthesis and antimicrobial activity of amino acid and peptide derivatives of mycophenolic acid” (2018):
Values after ≈ are worked out from the molar mass of the structure shown. One block for each compound: values may come before it. Active and inactive are the calls of the source. The rule behind the calls is not given here. Non-standard residues stand in square brackets, D forms with d. Residues, ends and D or L forms follow the SMILES beside them. *: point of attachment. Mycophenolyl = COc1c(C)c2c(c(O)c1C/C=C(\C)CCC(=O)*)C(=O)OC2; Arg(NO2) = N=C(NCCC[CH](N)C(=O)O)N[N+](=O)[O-]; βAla = NCCC(=O)O

Tests used:
Format in all cases: functional
[1] = test system: Klebsiella pneumoniae; assay: Antibacterial activity against ESBL positive Klebsiella pneumoniae ATCC 700603 after 18 to 20 hrs by spectrophotometry based microdilution method
How it was run: (§1)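 Broth microdilution in Mueller Hinton Broth II following EUCAST. Log-phase cultures were diluted to McFarland 0.5, and 104 cells/ml went into 2-fold serial dilutions of compound (stock in 6% DMSO). Incubation was 35 ± 1 °C for 18–20 h, read at OD600 and visually. MIC50 and MIC90 were taken as the concentrations giving 50% and 90% growth arrest. Resazurin (0.015%, 2 h, 37 °C, dark) confirmed the result. 3 replicates in 3 independent experiments.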

[2] = test system: Pseudomonas aeruginosa; assay: Antibacterial activity against Pseudomonas aeruginosa ATCC 27853 after 18 to 20 hrs by spectrophotometry based microdilution method; how it was run: as §1
[3] = test system: Staphylococcus aureus; assay: Antibacterial activity against methicillin-resistant Staphylococcus aureus ATCC 43300 after 18 to 20 hrs by spectrophotometry based microdilution method
How it was run: (§2)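 Broth microdilution in MHB II following EUCAST. Log-phase cultures diluted 1:1000, then 50-fold in saline to McFarland 0.5, giving 10^4 cells/ml per well. Compounds (stock in 6% DMSO) twofold serially diluted. Incubation 35 ± 1 °C, 18–20 h. OD600 plus visual read; MIC50/MIC90 = 50%/90% growth arrest. Resazurin (0.015%, 37 °C, 2 h, dark) confirmation. 3 replicates, 3 independent experiments.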

[4] = test system: Acinetobacter baumannii; assay: Antibacterial activity against Acinetobacter baumannii ATCC 17978 after 18 to 20 hrs by spectrophotometry based microdilution method
[5] = test system: Staphylococcus aureus; assay: Antibacterial activity against methicillin-sensitive Staphylococcus aureus ATCC 25923 after 18 to 20 hrs by spectrophotometry based microdilution method; how it was run: as §2
[6] = test system: Escherichia coli; assay: Antibacterial activity against Escherichia coli ATCC 8739 after 18 to 20 hrs by spectrophotometry based microdilution method; how it was run: as §1
[7] = test system: Pseudomonas aeruginosa; assay: Antibacterial activity against Pseudomonas aeruginosa ATCC 27853 assessed as inhibition of bacterial growth at 1500 uM after 18 to 20 hrs by spectrophotometry based microdilution method relative to untreated control; conditions: read-out: GI
How it was run: (§3)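 Growth inhibition at a single compound concentration in the EUCAST broth microdilution setup: Mueller Hinton Broth II, 104 cells/ml from log-phase culture, compound stock in 6% DMSO. After 35 ± 1 °C for 18–20 h, OD600 was compared with the untreated growth control. ">" marks 10–50% inhibition and ">>" marks under 10% inhibition. 3 replicates, 3 independent experiments.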

[8] = test system: Escherichia coli; assay: Antibacterial activity against Escherichia coli ATCC 8739 assessed as inhibition of bacterial growth at 1500 uM after 18 to 20 hrs by spectrophotometry based microdilution method relative to untreated control; conditions: ATCC 8739, ATCC 8739, read-out: GI; how it was run: as §3
[9] = test system: Escherichia coli; assay: Antibacterial activity against Escherichia coli ATCC 8739 at 375 uM after 18 to 20 hrs by spectrophotometry based microdilution method relative to untreated control; conditions: ATCC 8739, ATCC 8739, read-out: GI; how it was run: as §3
[10] = test system: Escherichia coli; assay: Antibacterial activity against Escherichia coli ATCC 8739 at 750 uM after 18 to 20 hrs by spectrophotometry based microdilution method relative to untreated control; conditions: ATCC 8739, ATCC 8739, read-out: GI; how it was run: as §3
[11] = test system: Klebsiella pneumoniae; assay: Antibacterial activity against ESBL positive Klebsiella pneumoniae ATCC 700603 assessed as inhibition of bacterial growth at 375 uM after 18 to 20 hrs by spectrophotometry based microdilution method relative to untreated control; conditions: read-out: GI; how it was run: as §3
[12] = test system: Staphylococcus aureus; assay: Antibacterial activity against methicillin-sensitive Staphylococcus aureus ATCC 25923 assessed as inhibition of bacterial growth at 187.5 uM after 18 to 20 hrs by spectrophotometry based microdilution method relative to untreated control; conditions: read-out: GI; how it was run: as §3

SMILES: COC(=O)C[C@H](NC(=O)CC/C(C)=C/Cc1c(O)c2c(c(C)c1OC)COC2=O)C(=O)OC
- MIC50 [1]: 256 µg/mL (≈ 552 µM)
- MIC50 [2]: inactive
- MIC50 [3]: 32 µg/mL (≈ 69 µM)
- MIC50 [4]: 256 µg/mL (≈ 552 µM)
- MIC50 [5]: 32 µg/mL (≈ 69 µM)
- MIC50 [6]: 256 µg/mL (≈ 552 µM)

SMILES: COc1c(C)c2c(c(O)c1C/C=C(\C)CCC(=O)N[C@@H](C(=O)O)[C@@H](C)O)C(=O)OC2
- MIC50 [1]: inactive
- inhibition of growth at 1500 µM [7]: 10 to 50%
- inhibition of growth at 1500 µM [8]: 10 to 50%
- MIC50 [3]: inactive
- MIC50 [5]: inactive

SMILES: COC(=O)C(NC(=O)C(CCCCNC(=O)CN)NC(=O)C1CCCN1C(=O)C(CCCNC(=N)N[N+](=O)[O-])NC(=O)CC/C(C)=C/Cc1c(O)c2c(c(C)c1OC)COC2=O)C(C)O (stereo unspecified) (Mycophenolyl-[Arg(NO2)]PK(Gly)T-OMe; configuration not given here)
- MIC50 [1]: 16 µg/mL (≈ 17.4 µM)
- MIC50 [2]: inactive
- MIC50 [3]: 64 µg/mL (≈ 69.6 µM)
- MIC50 [4]: 128 µg/mL (≈ 139 µM)
- MIC50 [5]: 64 µg/mL (≈ 69.6 µM)
- MIC50 [6]: 256 µg/mL (≈ 279 µM)

SMILES: COC(=O)[C@@H](NC(=O)CC/C(C)=C/Cc1c(O)c2c(c(C)c1OC)COC2=O)C(C)O (stereo partly specified)
- MIC50 [1]: 256 µg/mL (≈ 588 µM)
- MIC50 [2]: inactive
- MIC50 [3]: 32 µg/mL (≈ 73.5 µM)
- MIC50 [4]: 256 µg/mL (≈ 588 µM)
- MIC50 [5]: 8 µg/mL (≈ 18.4 µM)
- MIC50 [6]: 256 µg/mL (≈ 588 µM)

SMILES: CCC(C)[C@H](NC(=O)CC/C(C)=C/Cc1c(O)c2c(c(C)c1OC)COC2=O)C(=O)OC (stereo partly specified)
- MIC50 [1]: 256 µg/mL (≈ 572 µM)
- MIC50 [2]: inactive
- MIC50 [3]: 256 µg/mL (≈ 572 µM)
- MIC50 [4]: 256 µg/mL (≈ 572 µM)
- MIC50 [5]: 16 µg/mL (≈ 35.8 µM)
- MIC50 [6]: 256 µg/mL (≈ 572 µM)

- MIC50 [4]: inactive
- MIC50 [5]: inactive
SMILES: CC[C@H](C)[C@H](NC(=O)CC/C(C)=C/Cc1c(O)c2c(c(C)c1OC)COC2=O)C(=O)O
- inhibition of growth at 375 µM [9]: 10 to 50%

SMILES: COC(=O)[C@H](NC(=O)CC/C(C)=C/Cc1c(O)c2c(c(C)c1OC)COC2=O)C(C)O (stereo partly specified)
- MIC50 [1]: inactive
- inhibition of growth at 1500 µM [7]: 10 to 50%
- inhibition of growth at 1500 µM [8]: 10 to 50%
- MIC50 [3]: inactive
- MIC50 [5]: inactive

SMILES: COc1c(C)c2c(c(O)c1C/C=C(\C)CCC(=O)N[C@@H](CC(=O)O)C(=O)O)C(=O)OC2
- MIC50 [1]: inactive
- inhibition of growth at 750 µM [10]: 10 to 50%
- inhibition of growth at 1500 µM [7]: 10 to 50%
- MIC50 [3]: inactive
- MIC50 [5]: inactive

SMILES: CC1(C)S[C@@H]2[C@H](NC(=O)[C@H](N)c3ccccc3)C(=O)N2[C@H]1C(=O)O [AMPICILLIN]
- MIC90 [1]: 128 µg/mL (≈ 366 µM)
- MIC90 [2]: 256 µg/mL (≈ 733 µM)
- MIC90 [3]: 128 µg/mL (≈ 366 µM)
- MIC90 [4]: 2 µg/mL (≈ 5.72 µM)
- MIC90 [5]: 0.125 µg/mL (≈ 0.358 µM)
- MIC90 [6]: 8 µg/mL (≈ 22.9 µM)

SMILES: NC[C@H]1O[C@H](O[C@H]2[C@H](O)[C@@H](O[C@H]3O[C@H](CO)[C@@H](O)[C@H](N)[C@H]3O)[C@H](N)C[C@@H]2N)[C@H](O)[C@@H](O)[C@@H]1O [KANAMYCIN]
- MIC50 [1]: inactive
- MIC50 [2]: 1500 µg/mL (≈ 3100 µM)
- MIC90 [3]: 125 µg/mL (≈ 258 µM)
- MIC50 [4]: inactive
- MIC90 [5]: 7.8 µg/mL (≈ 16.1 µM)
- MIC90 [6]: 15.6 µg/mL (≈ 32.2 µM)

SMILES: COC(=O)C(NC(=O)CC/C(C)=C/Cc1c(O)c2c(c(C)c1OC)COC2=O)C(=O)OC
- MIC50 [1]: 128 µg/mL (≈ 285 µM)
- MIC50 [2]: inactive
- MIC50 [3]: 256 µg/mL (≈ 570 µM)
- MIC50 [4]: 256 µg/mL (≈ 570 µM)
- MIC50 [5]: 256 µg/mL (≈ 570 µM)
- MIC50 [6]: 256 µg/mL (≈ 570 µM)

SMILES: COc1c(C)c2c(c(O)c1C/C=C(\C)CCC(=O)N[C@H](CCCNC(=N)N[N+](=O)[O-])C(=O)O)C(=O)OC2
- MIC50 [1]: inactive
- inhibition of growth at 1500 µM [7]: 10 to 50%
- inhibition of growth at 1500 µM [8]: 10 to 50%
- MIC50 [3]: inactive
- MIC50 [5]: inactive

SMILES: COC(=O)C(NC(=O)C(CCCCNC(=O)CCN)NC(=O)C1CCCN1C(=O)C(CCCNC(=N)N[N+](=O)[O-])NC(=O)CC/C(C)=C/Cc1c(O)c2c(c(C)c1OC)COC2=O)C(C)O (stereo unspecified) (Mycophenolyl-[Arg(NO2)]PK(βAla)T-OMe; configuration not given here)
- MIC50 [1]: 32 µg/mL (≈ 34.3 µM)
- MIC50 [2]: inactive
- MIC50 [3]: 32 µg/mL (≈ 34.3 µM)
- MIC50 [4]: 128 µg/mL (≈ 137 µM)
- MIC50 [5]: 32 µg/mL (≈ 34.3 µM)
- MIC50 [6]: 256 µg/mL (≈ 274 µM)

SMILES: COC(=O)[C@H](CCCNC(=N)N[N+](=O)[O-])NC(=O)CC/C(C)=C/Cc1c(O)c2c(c(C)c1OC)COC2=O
- MIC50 [1]: 64 µg/mL (≈ 120 µM)
- MIC50 [2]: inactive
- MIC50 [3]: 64 µg/mL (≈ 120 µM)
- MIC50 [4]: 128 µg/mL (≈ 239 µM)
- MIC50 [5]: 32 µg/mL (≈ 59.8 µM)
- MIC50 [6]: 256 µg/mL (≈ 478 µM)

SMILES: COC(=O)[C@@H](CCCNC(=N)N[N+](=O)[O-])NC(=O)CC/C(C)=C/Cc1c(O)c2c(c(C)c1OC)COC2=O
- MIC50 [1]: inactive
- MIC50 [3]: inactive
- MIC50 [5]: inactive

SMILES: COc1c(C)c2c(c(O)c1C/C=C(\C)CCC(=O)N[C@H](C(=O)O)[C@@H](C)O)C(=O)OC2
- inhibition of growth at 375 µM [11]: 10 to 50%
- inhibition of growth at 750 µM [10]: 10 to 50%
- inhibition of growth at 1500 µM [7]: 10 to 50%
- MIC50 [3]: inactive
- MIC50 [5]: inactive

SMILES: COc1c(C)c2c(c(O)c1C/C=C(\C)CCC(=O)O)C(=O)OC2 [MYCOPHENOLIC ACID]
- MIC50 [1]: 128 µg/mL (≈ 400 µM)
- inhibition of growth at 1500 µM [7]: 10 to 50%
- inhibition of growth at 187.5 µM [12]: 10 to 50%
- MIC50 [3]: 750 µg/mL (≈ 2340 µM)
- MIC50 [4]: 128 µg/mL (≈ 400 µM)
- MIC90 [6]: 750 µg/mL (≈ 2340 µM)

SMILES: COc1c(C)c2c(c(O)c1C/C=C(\C)CCC(=O)N[C@@H](CCCNC(=N)N[N+](=O)[O-])C(=O)O)C(=O)OC2
- MIC50 [1]: inactive
- inhibition of growth at 750 µM [10]: 10 to 50%
- MIC50 [2]: inactive
- MIC50 [3]: inactive
- MIC50 [5]: inactive
